Source: ChEMBL document CHEMBL5338796, “Discovery of a Selective and Orally Bioavailable FGFR2 Degrader for Treating Gastric Cancer” (J Med Chem, 2023)
One block for each molecule: values may come before it. Activity calls are given as the source filed them. The calls are words filed in the database; no cut-off is given here.

Legend:
[1] = target: T1, Protein cereblon/Fibroblast growth factor receptor 2 (Homo sapiens, UniProt P21802+Q96SW2); assay: PROTAC activity at CRBN/FGFR2 in human KATO III stomach cancer cell line assessed as FGFR2 degradation by measuring FGFR2 expression level measured for 6 hrs by Western blotting analysis; format: cell-based
Outline: (§1)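 KATO III cells treated 6 h across 0.5–10,000 nM (DMSO stock, final DMSO below 0.5%); FGFR2 immunoblotted, quantified as FGFR2/β-actin ratio normalized to DMSO-treated cells, three independent biological experiments; DC50 and Dmax derived from the curve.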
Target sequence in this assay (P21802 whole entry): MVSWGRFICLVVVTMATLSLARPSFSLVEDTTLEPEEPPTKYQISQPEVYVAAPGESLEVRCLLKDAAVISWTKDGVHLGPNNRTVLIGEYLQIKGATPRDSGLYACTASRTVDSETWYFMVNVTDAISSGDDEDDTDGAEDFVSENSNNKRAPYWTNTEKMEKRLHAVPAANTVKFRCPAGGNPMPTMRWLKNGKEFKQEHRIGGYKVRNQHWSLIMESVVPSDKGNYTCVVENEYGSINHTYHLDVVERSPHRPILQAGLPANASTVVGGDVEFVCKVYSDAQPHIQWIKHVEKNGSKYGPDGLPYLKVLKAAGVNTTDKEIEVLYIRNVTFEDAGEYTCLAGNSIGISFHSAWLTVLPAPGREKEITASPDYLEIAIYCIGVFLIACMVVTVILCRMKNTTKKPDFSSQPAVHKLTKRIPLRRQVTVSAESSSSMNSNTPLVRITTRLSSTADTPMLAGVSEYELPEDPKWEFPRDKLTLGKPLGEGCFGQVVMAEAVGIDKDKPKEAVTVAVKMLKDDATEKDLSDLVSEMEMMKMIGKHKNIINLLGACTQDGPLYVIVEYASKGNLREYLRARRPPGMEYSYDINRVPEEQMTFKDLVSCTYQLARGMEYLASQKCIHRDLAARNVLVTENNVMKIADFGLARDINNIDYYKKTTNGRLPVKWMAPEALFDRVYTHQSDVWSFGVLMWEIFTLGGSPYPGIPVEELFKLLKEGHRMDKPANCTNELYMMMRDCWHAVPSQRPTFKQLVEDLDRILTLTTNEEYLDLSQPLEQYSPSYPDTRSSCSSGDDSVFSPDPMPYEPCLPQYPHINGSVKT
Target sequence in this assay (Q96SW2 whole entry): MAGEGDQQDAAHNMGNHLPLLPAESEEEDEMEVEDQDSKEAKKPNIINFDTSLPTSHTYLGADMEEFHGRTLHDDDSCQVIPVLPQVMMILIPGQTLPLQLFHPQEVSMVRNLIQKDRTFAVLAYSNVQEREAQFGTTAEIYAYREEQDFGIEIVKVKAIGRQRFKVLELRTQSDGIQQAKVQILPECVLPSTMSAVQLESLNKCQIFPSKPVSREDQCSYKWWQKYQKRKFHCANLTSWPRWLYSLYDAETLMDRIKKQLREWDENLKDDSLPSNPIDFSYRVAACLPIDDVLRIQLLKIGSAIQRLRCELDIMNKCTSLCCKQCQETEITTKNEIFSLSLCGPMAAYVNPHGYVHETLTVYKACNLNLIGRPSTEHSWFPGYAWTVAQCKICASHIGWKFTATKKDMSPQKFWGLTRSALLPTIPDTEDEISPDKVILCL

[2] = target: T1, Protein cereblon/Fibroblast growth factor receptor 2; assay: PROTAC activity at CRBN/FGFR2 in human KATO III stomach cancer cell line assessed as FGFR2 degradation by measuring FGFR2 expression level at 500 nM measured for 6 hrs by Western blotting analysis relative to control; format: cell-based; outline: as §1
Target sequence in this assay (P21802 22-821 limits assumed): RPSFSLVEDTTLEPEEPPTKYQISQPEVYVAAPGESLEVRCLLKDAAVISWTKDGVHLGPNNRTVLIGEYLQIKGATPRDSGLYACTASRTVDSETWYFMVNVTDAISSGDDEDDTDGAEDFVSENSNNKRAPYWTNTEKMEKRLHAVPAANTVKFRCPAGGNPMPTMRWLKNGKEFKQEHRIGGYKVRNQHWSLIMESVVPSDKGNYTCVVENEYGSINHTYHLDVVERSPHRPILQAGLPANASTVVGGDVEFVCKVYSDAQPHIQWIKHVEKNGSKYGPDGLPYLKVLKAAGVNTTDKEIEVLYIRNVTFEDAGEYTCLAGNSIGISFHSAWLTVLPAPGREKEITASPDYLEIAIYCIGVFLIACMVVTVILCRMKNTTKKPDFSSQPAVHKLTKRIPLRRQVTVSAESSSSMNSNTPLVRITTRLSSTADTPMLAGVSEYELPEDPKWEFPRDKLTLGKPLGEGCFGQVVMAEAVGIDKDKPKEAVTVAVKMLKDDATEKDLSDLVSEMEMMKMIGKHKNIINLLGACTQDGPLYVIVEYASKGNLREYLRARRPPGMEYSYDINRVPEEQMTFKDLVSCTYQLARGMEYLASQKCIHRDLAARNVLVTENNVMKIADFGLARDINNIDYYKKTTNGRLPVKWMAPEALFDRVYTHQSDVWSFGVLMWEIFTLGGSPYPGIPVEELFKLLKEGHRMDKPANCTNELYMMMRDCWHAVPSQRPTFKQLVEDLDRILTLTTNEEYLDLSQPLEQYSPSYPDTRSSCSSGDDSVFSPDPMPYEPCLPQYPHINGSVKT
Target sequence in this assay (Q96SW2 whole entry partner): as the sequence (Q96SW2 whole entry) above

SNU-16 [3] = assay: Antitumor activity against human SNU-16 cells xenografted in BALB/c nude mouse assessed as tumor growth inhibition at 20 mg/kg, po administered for 15 days and measured on day 2; format: functional; settings: SNU-16, 48 h, time 2 day, read-out: TGI
Outline: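 Female BALB/c nude mice, 5 weeks old (20–22 g), s.c. right-flank SNU-16 implants, randomized by body weight into groups (n = 5) once tumours reached 50–100 mm3. Dosing 20 mg/kg/day intragastric in 0.5% CMC-Na for 15 d; vehicle controls. Tumour width and length measured every 2 days; tumours harvested 4 h after last dose and lysates immunoblotted for pFGFR, FGFR2, pPLCγ, pErk.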

SNU-16 [4] = assay: Antiproliferative activity against human SNU-16 cells assessed as reduction in cell viability measured for 72 hrs by celltiter-glo reagent based assay; format: functional; settings: SNU-16, 72 h
Outline: (§2)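 Cancer lines KATO III, SNU16, NCI-H716, NCI-H1975, MV-4-11 and HEK293T treated 72 h; antiproliferative IC50 given as mean ± s.d. from three independent biological experiments.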

[5] = test system: KATO III stomach cancer cell line; assay: Antiproliferative activity against human KATO III stomach cancer cell line assessed as reduction in cell viability measured for 72 hrs by celltiter-glo reagent based assay; format: functional; outline: as §2
NCI-H716 = assay: Antiproliferative activity against human NCI-H716 cells assessed as reduction in cell viability measured for 72 hrs by celltiter-glo reagent based assay; format: functional; settings: NCI-H716, 72 h; outline: as §2
[6] = target: T1, Protein cereblon/Fibroblast growth factor receptor 2; assay: PROTAC activity at CRBN/FGFR2 in human KATO III stomach cancer cell line assessed as FGFR2 degradation by measuring FGFR2 expression level at 15 uM measured for 6 hrs by Western blotting analysis; format: cell-based
Target sequence in this assay (P21802 22-821 limits assumed): as the sequence (P21802 22-821 limits assumed) above
Target sequence in this assay (Q96SW2 whole entry partner): as the sequence (Q96SW2 whole entry) above

[7] = target: T1, Protein cereblon/Fibroblast growth factor receptor 2; assay: PROTAC activity at CRBN/FGFR2 in human KATO III stomach cancer cell line assessed as FGFR2 degradation by measuring FGFR2 expression level at 100 to 500 nM measured for 6 hrs by Western blotting analysis; format: cell-based; settings: dose 100-500 nM; outline: as §1
Target sequence in this assay (P21802 22-821 limits assumed): as the sequence (P21802 22-821 limits assumed) above
Target sequence in this assay (Q96SW2 whole entry partner): as the sequence (Q96SW2 whole entry) above

[8] = Oral bioavailability in mouse at 10 mg/kg; format: ADME, organism-based; settings: in vivo
[9] = target: T1, Protein cereblon/Fibroblast growth factor receptor 2; assay: PROTAC activity at CRBN/FGFR2 in human KATO III stomach cancer cell line assessed as FGFR2 degradation measured for 6 hrs by immunoblot analysis; format: cell-based
Outline: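 KATO III cells treated for 6 h at the stated concentrations, added from 10 mM DMSO stocks (final DMSO below 0.5%). Cells were washed with PBS and lysed in 2× loading buffer, then run on SDS-PAGE and blotted to PVDF. Anti-FGFR2 was applied overnight at 4 °C, with ECL detection. FGFR2 was expressed as FGFR2/β-actin, normalized to DMSO-treated cells, from three independent biological experiments.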
Target sequence in this assay (P21802 22-821 limits assumed): as the sequence (P21802 22-821 limits assumed) above
Target sequence in this assay (Q96SW2 whole entry partner): as the sequence (Q96SW2 whole entry) above

MV4-11 = assay: Antiproliferative activity against human MV4-11 cells assessed as reduction in cell viability measured for 72 hrs by celltiter-glo reagent based assay; format: functional; settings: MV4-11, 72 h; outline: as §2
NCI-H1975 = assay: Antiproliferative activity against human NCI-H1975 cells assessed as reduction in cell viability measured for 72 hrs by celltiter-glo reagent based assay; format: functional; settings: NCI-H1975, 72 h; outline: as §2
[10] = Antiproliferative activity against human HEK293T cells assessed as reduction in cell viability measured for 72 hrs by celltiter-glo reagent based assay; format: toxicity, HEK-293T; outline: as §2

Compound: CCN1CCN(c2ccc(Nc3cc(N(C)C(=O)Nc4c(Cl)c(OC)cc(OC)c4Cl)ncn3)cc2)CC1 [INFIGRATINIB]
inhibition in vivo at 20 mg/kg (SNU-16 [3]): 53.7%
IC50 (SNU-16 [4]): 95.4 nM
IC50 [5]: 60.3 nM
IC50 (NCI-H716): 65.9 nM

Compound: COc1cc(OC)c(Cl)c(NC(=O)N(C)c2cc(Nc3ccc(N4CCN(C(=O)CCCCCCCNc5cccc6c5C(=O)N(C5CCC(=O)NC5=O)C6=O)CC4)cc3)ncn2)c1Cl (centres undefined)
Activity ([2]; DEGRADER): 40%

Compound: COc1cc(OC)c(Cl)c(NC(=O)N(C)c2cc(Nc3ccc(N4CCN(C(=O)CCCCCCCCCCCNc5cccc6c5C(=O)N(C5CCC(=O)NC5=O)C6=O)CC4)cc3)ncn2)c1Cl (centres undefined)
Activity [7]: inactive

Compound: COc1cc(OC)c(Cl)c(NC(=O)N(C)c2cc(Nc3ccc(N4CCN(CC(=O)N[C@H](C(=O)N5C[C@H](O)C[C@H]5C(=O)N[C@@H](C)c5ccc(-c6scnc6C)cc5)C(C)(C)C)CC4)cc3)ncn2)c1Cl
bioavailability [8]: 0.2%

Now from value to molecule, other results behind:

DC50 [1]: 41.5 nM
Activity [2]: 66%
Activity ([2]; DEGRADER): 20%
Compound: COc1cc(OC)c(Cl)c(NC(=O)N(C)c2cc(Nc3ccc(N4CCN(CC(=O)NCCCCCNc5cccc6c5C(=O)N(C5CCC(=O)NC5=O)C6=O)CC4)cc3)ncn2)c1Cl (centres undefined)

Activity [6]: inactive
Compound: COc1cc(OC)c(Cl)c(NC(=O)N(C)c2cc(Nc3ccc(N4CCN(CC(=O)NCCOCCOCCNC(=O)C5CCN(c6ccc7c(c6)C(=O)N(C6CCC(=O)NC6=O)C7=O)CC5)CC4)cc3)ncn2)c1Cl (centres undefined)

Activity [7]: inactive
Compound: COc1cc(OC)c(Cl)c(NC(=O)N(C)c2cc(Nc3ccc(N4CCN(CC(=O)NCCNc5cccc6c5C(=O)N(C5CCC(=O)NC5=O)C6=O)CC4)cc3)ncn2)c1Cl (centres undefined)

Activity [9]: inactive
IC50 (MV4-11): > 10000 nM
IC50 (NCI-H1975): > 10000 nM
IC50 (SNU-16 [4]): 108 nM
IC50 [5]: 497 nM
IC50 (NCI-H716): 99.5 nM
Compound: COc1cc(OC)c(Cl)c(NC(=O)N(C)c2cc(Nc3ccc(N4CCN(C(=O)C5CCN(c6ccc7c(c6)C(=O)N(C6CCC(=O)N(C)C6=O)C7=O)CC5)CC4)cc3)ncn2)c1Cl (centres undefined)
IC50 at 72 h [10]: > 10000 nM
